Screening results as filed in PubChem.
Rtt109 Vps75 – inhibitors of C. albicans Rtt109/Vps75 HAT, primary screen, biochemical, ThioGlo CoA-SH fluorescence, plate reader. Histone acetyltransferase RTT109 (Candida albicans (strain SC5314 / ATCC MYA-2876)), …. purified Rtt109/Vps75, 4 h. inhibition, % at 34.9 µM. actives 0.16% (n = 330,000). AID 540336, 2011;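 active = inhibition of at least 50% in every replicate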
ARFGAP1 inh – inhibitors of rat ARFGAP1 GAP activity, primary screen, biochemical, fluorescence polarization, GDP tracer | ADP-ribosylation factor GTPase-activating protein 1 (Rattus norvegicus), Q62848 | Arfgap1-stimulated ARF1 GTP hydrolysis, GDP FP detection | inhibition, % at 16.5 µM | actives 0.26% (n = 360,000) | AID 651572, 2012;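 active = inhibition above a per-plate limit, mean inhibition of low control wells plus 3 SD, cut at about 25% in these data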;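 also: 0% = DMSO wells with enzyme and 100% = wells lacking Arfgap1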
Target sequence (Q62848 1-136 limits assumed): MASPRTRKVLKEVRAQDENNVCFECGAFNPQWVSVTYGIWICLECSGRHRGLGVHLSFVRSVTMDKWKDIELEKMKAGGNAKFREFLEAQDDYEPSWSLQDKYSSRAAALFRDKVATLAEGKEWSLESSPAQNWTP
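system = rat Arfgap1 catalytic domain, aa 1-136 | technique = FP, GDP Alexa 633 tracer displaced from anti-GDP antibody, 620/688 nm | compound = one concentration, 16.5 µM, DMSO 1.26% | medium = HEPES-based buffer, pH 7.5 | timing = compound-enzyme preincubation 20 min, reaction 120 min, detection 60 min, 25 °C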
ASAP1 inh – inhibitors of human ASAP1 ArfGAP activity, primary screen, biochemical, fluorescence polarization | Arf-GAP with SH3 domain, ANK repeat and PH domain-containing protein 1 (Homo sapiens), … | ASAP1-stimulated ARF1 GTP hydrolysis, GDP FP detection | inhibition, % at 16.5 µM | actives 0.19% (n = 360,000); in the data active = inhibition above about 25%;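 also: 0% = vehicle with enzyme and substrate and 100% = no enzyme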
Target sequence (Q9ULH1 325-724 limits assumed): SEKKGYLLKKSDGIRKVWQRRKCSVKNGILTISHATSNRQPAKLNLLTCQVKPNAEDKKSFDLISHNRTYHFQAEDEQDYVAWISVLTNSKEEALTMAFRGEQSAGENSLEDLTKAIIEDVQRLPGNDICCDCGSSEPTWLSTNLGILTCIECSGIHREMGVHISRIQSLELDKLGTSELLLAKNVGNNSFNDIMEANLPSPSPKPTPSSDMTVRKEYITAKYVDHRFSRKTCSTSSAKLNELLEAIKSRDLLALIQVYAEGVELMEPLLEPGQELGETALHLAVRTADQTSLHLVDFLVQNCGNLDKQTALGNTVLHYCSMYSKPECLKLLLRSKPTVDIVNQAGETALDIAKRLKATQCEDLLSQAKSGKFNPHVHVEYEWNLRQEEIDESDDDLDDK
Efflux pump mplx – inhibitors of Candida efflux pumps in yeast, primary screen, S. cerevisiae, Nile Red, multiplex. S. cerevisiae Candida pump triplex. inhibition, % at 10 µM. actives 0.44% (n = 330,000);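 active = plate passing quality check with inhibition over a set limit, or well fluorescence over plate mean plus 4 SD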;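 also: Nile Red retained in pooled yeast measured as flow cytometry median fluorescence; 0% = buffer negative control and 100% = Enniatin B positive control; higher means more Nile Red kept so more efflux inhibition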
FGF22 binding – binders of human FGF22 protein, primary screen, FGF22 synaptogenesis inhibitor project, biophysical, thermal shift, single point | actives 1.5% (n = 340,000) | recombinant FGF22 thermal shift, SYPRO orange fluorescence; percent of sucrose octasulfate shift, DMSO zero | Fibroblast growth factor 22 (Homo sapiens), Q9HCT0 | activity (Tm shift, normalised), % at 9.99 µM;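 active = mean Tm shift, scaled 0 neutral to 100 positive control, at about 1.3% or above, every replicate too, limit read from the data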
Target sequence (Q9HCT0 whole entry, looked up): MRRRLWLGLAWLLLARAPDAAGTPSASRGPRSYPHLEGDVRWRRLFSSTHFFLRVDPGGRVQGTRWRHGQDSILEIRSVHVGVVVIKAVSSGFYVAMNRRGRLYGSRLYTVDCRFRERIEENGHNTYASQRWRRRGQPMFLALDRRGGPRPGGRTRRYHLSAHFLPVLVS
Yeast cmpd fluor – flagged as fluorescent in efflux inhibitor counter-screen; shares compounds with Efflux pump mplx; S. cerevisiae AD/pABC3, compound fluorescence, flow cytometry; fluorescence ratio to DMSO, % at 10 µM; actives 4% (n = 1,700); AID 588517;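 active = fluorescence ratio to DMSO above its plate's cutoff, the plate mean ratio plus 5 SD, cut at about 210% in these data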;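 also: unstained yeast with no Nile Red so the signal is compound autofluorescence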
CaMdr1 efflux inh – inhibitors of Candida albicans Mdr1 efflux, confirmation, flow cytometry, singleplex, Cherry Pick1 set | S. cerevisiae AD/CaMDR1, Nile Red efflux | actives 1% (n = 1,700) | inhibition, % at 10 µM | AID 588518, 2011 | shares compounds with Efflux pump mplx; in the data active = inhibition above about 26%;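 also: 0% = DMSO vehicle and 100% = reference inhibitor; higher means more Nile Red retained so more efflux inhibition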
Cdr2 pump inh – inhibitors of Candida albicans Cdr2 efflux pump, confirmation, S. cerevisiae AD/CaCDR2, flow cytometry, cherry pick 1, singleplex. Nile Red retention ratio vs DMSO, % at 10 µM. shares compounds with Efflux pump mplx. AID 588520, 2011. actives 4% (n = 1,700). Nile Red retention; in the data active = Nile Red retention ratio vs DMSO above about 190%;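 also: higher ratio means more blocking of Cdr2 efflux of the dye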
Cdr1 pump inh – inhibitors of Candida albicans Cdr1 efflux pump, confirmation, S. cerevisiae AD/CaCDR1, flow cytometry, cherry pick 1, singleplex. shares compounds with Efflux pump mplx. Nile Red efflux. inhibition, % at 10 µM. actives 1% (n = 1,700). AID 588522, 2011;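 active = inhibition above the screen-wide mean plus twice its standard deviation, cut at about 32% in these data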
An asterisk follows results filed as active; / = no result shown. This is a sample that favours compounds with a hit; in the whole collection about 1.9% have one here.

SMILES | Rtt109 Vps75 | ARFGAP1 inh | ASAP1 inh | Efflux pump mplx | FGF22 binding | Yeast cmpd fluor | CaMdr1 efflux inh | Cdr2 pump inh | Cdr1 pump inh
Cc1ccc(S(=O)(=O)Nc2cc(=O)[nH]c(SCc3ccc(Cl)cc3)n2)cc1 | -6 | -5 | 8 | 0 | 0 | / | / | / | /
O=C(COC(=O)CNC(=O)C1CCCCC1)Nc1ccc2ccccc2c1 | -6 | -5 | -5 | 0 | / | / | / | / | /
O=C1NC[C@H](CCCCN2C[C@H](Cc3ccccc3)N(Cc3ccccc3)C(=O)C2=O)N(CC2CCCCC2)C1=O | / | -5 | 3 | / | 1 | / | / | / | /
CCC1Nc2ncnc(N3CCN(c4ccccc4)CC3)c2N(Cc2ccccc2)C1=O (stereo unspecified) | 10 | 0 | -1 | 0 | 0 | 107 | 0 | 120 | 0
O=C(NC(=O)c1ccccc1)Nc1ccc(Cl)cn1 | 0 | 10 | 10 | 0.4* | 0 | 103 | 0 | 96 | 0
O=C(Cn1c2ccc(F)cc2c2nc3n(c(=O)c21)CCS3)Nc1ccccc1F | / | / | / | 0.4* | / | 480* | 1 | 120 | 1
CC(C)c1nnc(NC(=O)CCC(=O)NCCc2ccccc2)s1 | 0 | 10 | -5 | 0 | 0 | / | / | / | /
C(=C(c1ccccc1)c1ccccc1)c1ccccn1 | -6 | 2 | -3 | 0 | 0 | / | / | / | /
N/C(=N\OC(=O)Cc1cccs1)c1ccc(Cl)cc1 | 1 | -6 | -7 | 0 | 0 | 105 | 0 | 97 | 0
Cc1ccc(-c2csc(/C(C#N)=C/Nc3ccccc3SC(F)(F)F)n2)c(C)c1 | -6 | -3 | 10 | 0.5* | 0 | 163 | 3 | 116 | 1
Cc1sc2ncnc(SC(C)C(=O)N3c4ccccc4Sc4ccccc43)c2c1C (stereo unspecified) | 12 | -8 | 0 | 15* | 1 | 103 | 0 | 83 | 0
Cc1cc(C)cc(N(C(=O)Cn2nnc(-c3ccccc3)n2)C(C(=O)NC2CCCCC2)c2ccccn2)c1 (stereo unspecified) | 3 | -5 | 8 | 6.4* | / | 105 | 0 | 101 | 0
C[C@@H]1CN([C@H](C)CO)C(=O)c2cc(NS(=O)(=O)c3cn(C)cn3)ccc2O[C@H]1CN(C)Cc1ccncc1 | / | / | / | / | 0 | / | / | / | /
CCn1c2ccccc2c2cc(NC(=O)C(C)OC(=O)c3ccc(NC(=O)CC#N)cc3)ccc21 (stereo unspecified) | -5 | 2 | 14 | 0.4* | 0 | 106 | 0 | 104 | 0
CCc1ccccc1NC(=S)N1CCN(c2ccccc2F)CC1 | 1 | 4 | -7 | 0 | 0 | / | / | / | /
Cc1ccc([N+](=O)[O-])cc1S(=O)(=O)Nc1cccc(-c2ccc(N3CCCC3)nn2)c1 | -4 | -7 | -13 | 0.4* | 0 | 100 | 0 | 89 | 0
CSc1ccccc1OC1CCN(Cc2ccccc2)CC1 | 7 | 0 | 0 | 5.8* | / | 102 | 0 | 101 | 0
COc1ccc(NC(=O)Nc2ccc3c(c2)C(=O)N([C@@H](C)CO)C[C@H](C)[C@@H](CN(C)S(C)(=O)=O)OCCCC[C@@H](C)O3)cc1 | / | / | / | / | -1 | / | / | / | /
Cc1occc1C(=O)N/N=C/C=C/c1ccc(N(C)C)cc1 | -140 | 10 | 0 | 0 | -1 | / | / | / | /
CCOc1ccc2nc(NC(=O)CCn3cccc3)sc2c1 | -6 | -14 | -1 | 1.0* | 0 | 111 | 0 | 96 | 0
CC(C)Oc1cccc(C(=O)C2CCCN(C(=O)c3ccsc3)C2)c1 (stereo unspecified) | -8 | 5 | 12 | 0 | 0 | / | / | / | /
O=C(COc1ccc2c(C(F)(F)F)cc(=O)oc2c1)NCc1cccs1 | -17 | 8 | -5 | 0 | 0 | / | / | / | /
COc1ccc(-c2sc3ccc(OC)cc3c2-c2ccc(OCCN3CCOCC3)cc2)cc1 | -1 | / | / | 52* | / | 100 | 16 | 96 | 55*
Oc1ccc[n+](CCCCC[n+]2cccc(O)c2)c1 | -5 | 6 | -3 | 0 | 0 | / | / | / | /
O=C(Cc1cccs1)N/N=C/C=C\c1ccco1 | -4 | -2 | 12 | 1 | 1 | / | / | / | /
SMILES | Rtt109 Vps75 | ARFGAP1 inh | ASAP1 inh | Efflux pump mplx | FGF22 binding | Yeast cmpd fluor | CaMdr1 efflux inh | Cdr2 pump inh | Cdr1 pump inh
Cc1cc(NC(=O)CCN2C(=O)c3ccccc3C2=O)no1 | 1 | 10 | 5 | 0 | / | / | / | / | /
Cc1ccc(C(=O)CNc2cccc([N+](=O)[O-])c2)cc1 | -1 | -4 | -2 | 0 | 43* | / | / | / | /
CN(C)C(=O)c1ccc(-c2ccccc2[C@@H]2[C@@H](CO)N(C(=O)C3CCC3)[C@H]2C#N)cc1 | / | / | / | / | 0 | / | / | / | /
Cc1ccc(C)c(N=C2CCCN2Cc2ccccc2)c1C#N | 17 | 2 | -2 | 0 | / | / | / | / | /
O=[N+]([O-])c1ccc(NC(=S)NCc2ccc(F)cc2)cc1 | 23 | 9 | 14 | 0 | 0 | / | / | / | /
COc1cccc(OCc2cc(C(=O)NC3CCOCC3)no2)c1 | -3 | 5 | 2 | 0 | 0 | / | / | / | /
Cc1cc(C(=O)OC(C(=O)Nc2cccc(C(F)(F)F)c2)c2ccccc2)c(C)o1 (stereo unspecified) | 1 | 9 | -7 | 0 | / | / | / | / | /
